Key:
pUL15C [1] = target: T1, pUL15C (Human herpesvirus 1, UniProt P04295); assay: Dual-probe fluorescence assay of pUL15C nuclease activity; type: biochemical
pUL15C [2] = target: T1, pUL15C; assay: Differential scanning fluorimetry; type: binding; details: wild-type pUL15C, DSF
In short: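 Binding read by thermal shift: test compound added from a 1 mM DMSO stock to 1.6 µM pUL15C in 20 mM HEPES (pH 7.5), 10 mM MgCl₂, 100 mM NaCl and SYPRO Orange (1:2000). Heated 30 to 80 °C in 0.2 °C steps. Fluorescence was read at ex 483 / em 568 nm, ΔTm was derived from melt curves, and runs were in duplicate.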

pUL15C [3] = target: T1, pUL15C; assay: Michaelis-Menten kinetic analysis with the dual-probe fluorescence assay; type: biochemical, herpes simplex virus
pUL15C [4] = target: T1, pUL15C; assay: Yonetani-Theorell analysis of pUL15C nuclease inhibition; type: biochemical; details: compound 21 0-0.4 μM, raltegravir 0-2.0 μM, substrate 250 nM
DNase I = DNase I (Bos taurus, UniProt P00639); assay: DNase I cleavage of substrate 21D/33D; type: biochemical; details: 1 mM Mn2+, 20 μM compound
Sequence of DNase I (P00639 23-282): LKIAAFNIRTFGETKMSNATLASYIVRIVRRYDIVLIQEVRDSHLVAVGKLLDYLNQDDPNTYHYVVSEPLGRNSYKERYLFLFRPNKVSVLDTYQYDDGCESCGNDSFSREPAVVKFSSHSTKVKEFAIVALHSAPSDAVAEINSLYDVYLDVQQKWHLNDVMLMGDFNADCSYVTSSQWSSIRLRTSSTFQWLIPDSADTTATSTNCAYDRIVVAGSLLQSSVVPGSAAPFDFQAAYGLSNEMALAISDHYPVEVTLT

HSV-2 = details: at noncytotoxic concentrations; cited from earlier work
pUL15C [5] = target: T1, pUL15C; assay: pUL15C nuclease activity on supercoiled plasmid, agarose gel electrophoresis; type: biochemical, herpes simplex virus
HSV-1 = details: at noncytotoxic concentrations; cited from earlier work
Lys700Ala pUL15C = Lys700Ala pUL15C (Human herpesvirus 1, UniProt P04295, K700A); assay: Differential scanning fluorimetry; type: binding, herpes simplex virus; details: DSF, 20 μM β-thujaplicinol

Molecule	decrease of the Tm of pUL15C (destabilizing effect) (pUL15C [2]) [°C]	IC50 (pUL15C [1]) [nM]	replication of wild-type and ACV-resistant HSV-2 (HSV-2)	replication of wild-type and ACV-resistant HSV-1 (HSV-1)	other results
CCN1C[C@H](C)n2c(c(O)c3c(=O)n(Cc4ccc(F)c(Cl)c4)nc(C(=O)NC)c32)C1=O [MK2048]	~0.5	–	–	–	IC50 (pUL15C [1]; read-out: IC50, pUL15C nuclease activity, dual-probe fluorescence assay, 0.3 μM pUL15C, 250 nM DNA duplex, 1 mM MnCl2, 37 °C, triplicate): > 10000 nM
C[C@@H]1CCO[C@H]2Cn3cc(C(=O)NCc4ccc(F)cc4F)c(=O)c(O)c3C(=O)N12 [dolutegravir]	–	1100 ± 90	–	–	–
COc1cc2c(cc1Cc1cccc(Cl)c1F)c(=O)c(C(=O)O)cn2[C@H](CO)C(C)C [elvitegravir]	~0.5	> 10000	–	–	–
Cc1nnc(C(=O)NC(C)(C)c2nc(C(=O)NCc3ccc(F)cc3)c(O)c(=O)n2C)o1 [raltegravir]	–	390 ± 50	–	–	Ki (pUL15C [3]): 1000 ± 100 nM; mode of pUL15C inhibition (pUL15C [3]; Lineweaver-Burke plot): noncompetitively inhibits; binding-site overlap of compound 21 and raltegravir (Yonetani-Theorell plot) (pUL15C [4]): mutually exclusive
CC(C)c1ccc(O)c(=O)c(O)c1 [β-thujaplicinol]	–	–	suppress replication	suppress replication	inhibition of DNase I cleavage of substrate 21D/33D (DNase I): insensitive to inhibition; IC50 (pUL15C [5]): 2000 nM; increase of Tm of the Lys700Ala mutant (Lys700Ala pUL15C): 4.30 °C
manicol	–	–	suppress replication	suppress replication	–
